ChEMBL document CHEMBL1123282, “Antiinflammatory activity of substituted 6-hydroxypyrimido[2,1-f]purine-2,4,8(1H,3H,9H)-triones. Atypical nonsteroidal antiinflammatory agents” (J Med Chem, 1986)
Values joined by “and” are separate entries in the source; they are usually repeats but may differ in a detail not shown here. Equal values may be shown once. One block for each compound: values may come before it.

Experiments:
Rattus norvegicus [1] = assay: Compound was tested in vivo for antiinflammatory activity against rats by RPAR(reverse passive Arthus reaction) synovitis method; format: functional
Outline: (§1)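 Lewis rats, oral drug or placebo 1 h before iv BSA (2.28 mg in saline), then intraarticular rabbit anti-BSA (0.54 mg) into one knee and saline into the other, under light anesthesia. Second oral dose at 3 h; the total of both doses is the calculated dose. About 17 h after induction, subpatellar tissue with synovium is excised and weighed. Response is antibody-minus-saline knee weight, tested by analysis of variance.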

Rattus norvegicus [2] = species: Rattus norvegicus; assay: Antiinflammatory activity by immune response to collagen II antigen in rats antibody titer was determined by passive hemagglutinination; format: functional
Outline: (§2)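 In rats with bovine type II collagen/incomplete Freund's adjuvant arthritis, the antibody response to collagen II was titred by passive hemagglutination. The delayed-type hypersensitivity component, ear thickness 24 h after intrapinna antigen, was read at day 21.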

Rattus norvegicus [3] = assay: Antiinflammatory activity against collagen II arthritis in rats, activity% inhibition in injected paw edema; format: functional; design: concentration or dose not given beside the values
Outline: (§3)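 Rats immunised with bovine articular-cartilage type II collagen (dissolved in 0.01 M AcOH for 24 h at 4 °C, dialysed against saline) mixed in equal volume with incomplete Freund's adjuvant. Paws were examined weekly for 7 weeks. An animal counted as arthritic at Δ paw volume ≥8.0 (injected paw) or ≥4.0 (noninjected paw). Bone lesions were scored on lateral-projection foot radiographs. 16 rats/group.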

Rattus norvegicus [4] = assay: Compound was tested in vivo for antiinflammatory activity against chronic adjuvant arthritic rat by prophylactic inhibition 2 degree paw after peroral administration of 2 mg/kg of dose; conditions: po, read-out: Inhibition
Rattus norvegicus [5] = species: Rattus norvegicus; assay: Antiinflammatory activity on the development of collagen II arthritis in rats, measured based on animals positive for arthritis by the presence of bone lesions; format: functional; outline: as §3
Rattus norvegicus [6] = assay: Antiinflammatory activity on the development of collagen II arthritis in rats, measured based on animals positive for arthritis by the presence of paw edema; format: functional; outline: as §3
Rattus norvegicus [7] = assay: Compound was tested in vivo for antiinflammatory activity against chronic adjuvant arthritic rat by therapeutic inhibition 2 degree paw after peroral administration of 5 mg/kg of dose; conditions: po, read-out: Inhibition
Rattus norvegicus [8] = assay: Antiinflammatory activity against collagen II arthritis in rats, activity % inhibition in noninjected paw edema; format: functional; design: concentration or dose not given beside the values; outline: as §3
Rattus norvegicus [9] = assay: Compound was tested in vivo for antiinflammatory activity against chronic adjuvant arthritic rat by prophylactic inhibition 1 degree paw after peroral administration of 2 mg/kg of dose; conditions: po, read-out: Inhibition
Rattus norvegicus [10] = assay: Compound was tested in vivo for antiinflammatory activity against chronic adjuvant arthritic rat by therapeutic inhibition 1 degree paw after peroral administration of 5 mg/kg of dose; conditions: po, read-out: Inhibition
Rattus norvegicus [11] = species: Rattus norvegicus; assay: Delayed Type hypersensitivity (DTH) is measured by increase in ear thickness 24 hours after antigen injection into pinna; format: functional
Rattus norvegicus [12] = assay: Compound was tested in vivo for antiinflammatory activity against chronic adjuvant arthritic rat by therapeutic inhibition 2 degree paw after peroral administration of 9 mg/kg of dose; format: functional; conditions: route oral
Rattus norvegicus [13] = assay: In vivo antiinflammatory activity against rats by RPAR(reverse passive Arthus reaction) synovitis method; format: functional; design: concentration or dose not given beside the values; outline: as §1
Rattus norvegicus [14] = assay: Compound was tested in vivo for antiinflammatory activity against chronic adjuvant arthritic rat by prophylactic inhibition 1 degree paw after peroral administration of 36 mg/kg of dose; format: functional; conditions: po
Rattus norvegicus [15] = assay: Tested in vivo for antiinflammatory activity against chronic adjuvant arthritic rat by prophylactic inhibition 2 degree paw after peroral administration of 9 mg/kg of dose; format: functional; conditions: route oral
Outline: (§4)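 Prophylactic regimen, rats. Adjuvant is heat-killed Mycobacterium tuberculosis ground to a fine powder in paraffin oil (6 mg/mL); 0.1 mL is injected into the left hind paw. Oral drug is given 1 h before adjuvant challenge, then for 21 consecutive days; controls receive methyl cellulose. Left (1°) and right (2°) hind paw volumes are measured by plethysmograph.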

Rattus norvegicus [16] = assay: Compound was tested in vivo for antiinflammatory activity against chronic adjuvant arthritic rat by prophylactic inhibition 1 degree paw after peroral administration of 18 mg/kg of dose; format: functional
Outline: (§5)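 Prophylactic adjuvant arthritis: heat-killed Mycobacterium tuberculosis powder in paraffin oil (6 mg/mL), 0.1 mL injected into the left hind paw. Drug given orally 1 h before adjuvant, then for 21 consecutive days; controls received methyl cellulose. Left (1°) and right (2°) hind paw volumes were measured by plethysmograph.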

Rattus norvegicus [17] = assay: Compound was tested in vivo against chronic adjuvant arthritic rat by prophylactic inhibition 2 degree paw. Relative potency with respect to (8-Benzyl-5-hydroxy-1,3-dimethyl-6-propyl-1H,8H-1,3,4b,8,9-pentaaza-fluorene-2,4,7-trione); format: functional
[18] = target: T1, Polyunsaturated fatty acid 5-lipoxygenase (Rattus norvegicus) (UniProt P12527); assay: In vitro inhibitory activity against Lipoxygenase in rat neutrophils at a dose of 50 uM
T1 sequence (whole entry): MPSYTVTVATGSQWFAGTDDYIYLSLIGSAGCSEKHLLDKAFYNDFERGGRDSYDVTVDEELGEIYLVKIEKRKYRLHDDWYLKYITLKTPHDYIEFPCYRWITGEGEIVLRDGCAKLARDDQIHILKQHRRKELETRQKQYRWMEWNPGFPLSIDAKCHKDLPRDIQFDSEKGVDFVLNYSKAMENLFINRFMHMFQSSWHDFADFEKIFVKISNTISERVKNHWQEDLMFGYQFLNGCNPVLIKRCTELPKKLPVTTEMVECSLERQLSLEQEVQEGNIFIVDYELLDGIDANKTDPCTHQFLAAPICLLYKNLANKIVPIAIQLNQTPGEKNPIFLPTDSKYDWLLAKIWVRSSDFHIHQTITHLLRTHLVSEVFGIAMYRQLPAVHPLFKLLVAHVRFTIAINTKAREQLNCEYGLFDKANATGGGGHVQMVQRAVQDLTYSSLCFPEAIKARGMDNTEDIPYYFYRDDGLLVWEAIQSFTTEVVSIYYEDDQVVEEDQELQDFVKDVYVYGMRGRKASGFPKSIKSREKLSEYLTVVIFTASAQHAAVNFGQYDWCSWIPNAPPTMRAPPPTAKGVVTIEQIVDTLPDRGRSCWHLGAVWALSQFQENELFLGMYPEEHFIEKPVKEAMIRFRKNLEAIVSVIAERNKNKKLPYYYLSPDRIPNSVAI
Outline: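 Neutrophils come from the 4 h pleural exudate of male Wistar-Lewis rats given iv BSA plus intrapleural rabbit anti-BSA IgG. Cells are washed, red cells lysed with NH4Cl, and resuspended at about 5×10^6 cells/0.1 mL in Tris pH 7.4 with NaCl and 1 mM CaCl2. Cells are preincubated with compound 4 min at room temperature.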

Rattus norvegicus [19] = assay: Compound was tested in vivo for antiinflammatory activity against chronic adjuvant arthritic rat by prophylactic inhibition 2 degree paw after peroral administration of 36 mg/kg of dose; format: functional; conditions: po
Rattus norvegicus [20] = assay: Tested in vivo for antiinflammatory activity against chronic adjuvant arthritic rat by prophylactic inhibition 1 degree paw after peroral administration of 9 mg/kg of dose; format: functional; conditions: route oral; outline: as §4
Rattus norvegicus [21] = assay: Compound was tested in vivo for antiinflammatory activity against chronic adjuvant arthritic rat by therapeutic inhibition 1 degree paw after peroral administration of 36 mg/kg of dose; conditions: route oral
Rattus norvegicus [22] = assay: Compound was tested in vivo for antiinflammatory activity against chronic adjuvant arthritic rat by prophylactic inhibition 2 degree paw after peroral administration of 18 mg/kg of dose; format: functional; conditions: route oral; outline: as §5
Rattus norvegicus [23] = assay: Compound was tested in vivo for antiinflammatory activity against chronic adjuvant arthritic rat by therapeutic inhibition 1 degree paw after peroral administration of 9 mg/kg of dose; format: functional; conditions: route oral
[24] = target: Cyclooxygenase (Rattus norvegicus) (UniProt P35355+Q63921); assay: In vitro inhibitory activity against Prostaglandin G/H synthase in rat neutrophils at a dose of 50 uM
Rattus norvegicus [25] = assay: Compound was tested in vivo for antiinflammatory activity against chronic adjuvant arthritic rat by therapeutic inhibition 2 degree paw after peroral administration of 36 mg/kg of dose; conditions: route oral
Rattus norvegicus [26] = assay: Compound was tested in vivo for antiinflammatory activity against chronic adjuvant arthritic rat by therapeutic inhibition 2 degree paw. Relative potency with respect to (8-Benzyl-5-hydroxy-1,3-dimethyl-6-propyl-1H,8H-1,3,4b,8,9-pentaaza-fluorene-2; format: functional
Rattus norvegicus [27] = assay: Compound was tested in vivo for antiinflammatory activity against chronic adjuvant arthritic rat by prophylactic inhibition 1 degree paw after peroral administration of 10 mg/kg of dose; format: functional; conditions: route oral; outline: as §5
Rattus norvegicus [28] = assay: Compound was tested in vivo for antiinflammatory activity against chronic adjuvant arthritic rat by prophylactic inhibition 2 degree paw after peroral administration of 10 mg/kg of dose; format: functional; conditions: route oral; outline: as §5
Rattus norvegicus [29] = species: Rattus norvegicus; assay: Compound was tested for antiinflammatory activity by immune response to collagen II antigen in rats, antibody titer was determined by passive hemagglutinination; format: functional; outline: as §2
Rattus norvegicus [30] = species: Rattus norvegicus; assay: Compound was tested for antiinflammatory activity against collagen II arthritis in rats,; format: functional; outline: as §3
Rattus norvegicus [31] = species: Rattus norvegicus; assay: compound was tested for antiinflammatory activity against collagen II arthritis in rats,; format: functional
Outline: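 Arthritis induced in rats by injection of bovine articular cartilage type II collagen (dissolved in 0.01 M AcOH, dialysed against saline) mixed 1:1 with incomplete Freund's adjuvant. Paw inflammation checked weekly for 7 weeks. Inhibition = [Δpaw vol(collagen) − Δpaw vol(collagen + drug)]/[Δpaw vol(collagen) − Δpaw vol(ICFA control)] × 100. Bone damage scored by lateral-projection radiography; p ≤ 0.05 by Student's t-test.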

Rattus norvegicus [32] = assay: (§6) compound was tested in vivo for antiinflammatory activity against rats by RPAR(reverse passive Arthus reaction) synovitis method; format: functional
Outline: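 Lewis rats dosed orally 1 h before iv BSA (2.28 mg) and intraarticular rabbit anti-BSA (0.54 mg) into one knee, saline into the other; dosed orally again at 3 h. Total dose counted. At about 17 h, subpatellar tissue with synovium weighed; Δ weight between the two knees taken as the response. Compared with lesion controls by ANOVA.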

Rattus norvegicus [33] = assay: Compound was tested in vivo for antiinflammatory activity against chronic adjuvant arthritic rat by therapeutic inhibition 2 degree paw after peroral administration of 0.3 mg/kg of dose; conditions: po, read-out: Inhibition
Rattus norvegicus [34] = assay: as §6
Rattus norvegicus [35] = species: Rattus norvegicus; assay: animal or person; conditions: po, read-out: Inhibition
Rattus norvegicus [36] = assay: Compound was tested in vivo for antiinflammatory activity against chronic adjuvant arthritic rat by prophylactic inhibition 2 degree paw after peroral administration of 1 mg/kg of dose; conditions: po, read-out: Inhibition
Rattus norvegicus [37] = assay: Compound was tested in vivo for antiinflammatory activity against chronic adjuvant arthritic rat by therapeutic inhibition 2 degree paw after peroral administration of 3 mg/kg of dose; conditions: po, read-out: Inhibition
Rattus norvegicus [38] = assay: Compound was tested in vivo for antiinflammatory activity against chronic adjuvant arthritic rat by therapeutic inhibition 2 degree paw after peroral administration of 1 mg/kg of dose; format: functional; conditions: route oral

Structure (SMILES): CN1C(C(=O)Nc2ccccn2)=C(O)c2ccccc2S1(=O)=O [PIROXICAM]
- ED50 (Rattus norvegicus [1]): 3.5 mg/kg
- Antibody titer (Rattus norvegicus [2]): 12.2
- Inhibition (Rattus norvegicus [3]): 0%
- inhibition in vivo at 2 mg/kg (Rattus norvegicus [4]): 84%
- Positive (Rattus norvegicus [5]): 60%
- Positive (Rattus norvegicus [6]): 73.3%
- inhibition in vivo at 5 mg/kg (Rattus norvegicus [7]): 80%
- Inhibition (Rattus norvegicus [8]): 0%
- inhibition in vivo at 2 mg/kg (Rattus norvegicus [9]): 66%
- inhibition in vivo at 5 mg/kg (Rattus norvegicus [10]): 68%
- DTH (Rattus norvegicus [11]): 0.0526 mm

- inhibition [18]: 0% and 5%
- inhibition [24]: 43%
Structure (SMILES): CCCc1c(O)n(Cc2ccccc2)c2nc3c(c(=O)n(C)c(=O)n3C)n2c1=O
- inhibition in vivo at 9 mg/kg (Rattus norvegicus [12]): 15%
- Inhibition (Rattus norvegicus [13]): 33%
- inhibition in vivo at 36 mg/kg (Rattus norvegicus [14]): 59%
- Antibody titer (Rattus norvegicus [2]): 9.2
- Inhibition (Rattus norvegicus [3]): 9.6%
- inhibition in vivo at 9 mg/kg (Rattus norvegicus [15]): 38%
- inhibition in vivo at 18 mg/kg (Rattus norvegicus [16]; Rattus norvegicus, po): 41%
- Inhibition (Rattus norvegicus [16]; route oral, 18 mg/kg): 41%
- Relative potency (Rattus norvegicus [17]): 1
- Positive (Rattus norvegicus [5]): 26.7%
- Positive (Rattus norvegicus [6]): 26.7%
- inhibition in vivo at 36 mg/kg (Rattus norvegicus [19]): 78%
- inhibition in vivo at 9 mg/kg (Rattus norvegicus [20]): 16%
- Inhibition (Rattus norvegicus [21]): 64%
- inhibition in vivo at 18 mg/kg (Rattus norvegicus [22]): 52%
- inhibition in vivo at 9 mg/kg (Rattus norvegicus [23]): 17%
- Inhibition (Rattus norvegicus [8]): 37.5%
- Inhibition (Rattus norvegicus [25]): 77%
- DTH (Rattus norvegicus [11]): 0.0464 mm
- Relative potency (Rattus norvegicus [26]): 1

- inhibition [18]: 16% and 20%
- inhibition [24]: 16%
Structure (SMILES): C=CCc1c(O)n(Cc2ccccc2)c2nc3c(c(=O)n(C)c(=O)n3C)n2c1=O
- Inhibition (Rattus norvegicus [13]): 29%
- inhibition in vivo at 10 mg/kg (Rattus norvegicus [27]): 16%
- inhibition in vivo at 10 mg/kg (Rattus norvegicus [28]): 16%

Structure (SMILES): CC(C)(S)[C@@H](N)C(=O)O [PENICILLAMINE]
- Antibody titer (Rattus norvegicus [29]): 10.7
- Inhibition (Rattus norvegicus [3]): 36%
- Positive (Rattus norvegicus [30]): 31.5%
- Positive (Rattus norvegicus [31]): 31.3%
- Inhibition (Rattus norvegicus [8]): 42.6%
- DTH (Rattus norvegicus [11]): 0.0538 mm

Structure (SMILES): Cn1c(=O)c2c(nc3n(Cc4ccccc4)c(=O)/c(=C/O)c(=O)n23)n(C)c1=O
- Inhibition (Rattus norvegicus [32]): 14%

Structure (SMILES): COc1ccc2cc([C@H](C)C(=O)O)ccc2c1 [NAPROXEN]
- inhibition in vivo at 0.3 mg/kg (Rattus norvegicus [33]): 27%
- ED50 (Rattus norvegicus [34]): 24.4 mg/kg
- inhibition in vivo at 25 mg/kg (Rattus norvegicus [35]): 58%
- inhibition in vivo at 1 mg/kg (Rattus norvegicus [36]): 14%
- inhibition in vivo at 3 mg/kg (Rattus norvegicus [37]): 70%
- inhibition in vivo at 1 mg/kg (Rattus norvegicus [38]): 50%
- inhibition in vivo at 5 mg/kg (Rattus norvegicus [7]): 44%
